Results taken from ChEMBL document CHEMBL3997768, “The synthesis and antistaphylococcal activity of dehydroabietic acid derivatives: modifications at C12 and C7” (2017).
Converted amounts (≈) assume the structure as drawn. The source made the active and inactive calls. The rule behind the calls is not given here.

Assays:
[1] = test system: Staphylococcus aureus; assay: Antibacterial activity against Staphylococcus aureus Newman after 18 hrs by two fold serial dilution method; assay type: functional
Method in brief: (§1)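 Strains were grown overnight at 37 °C in TSB without antibiotic, diluted 1000-fold, and grown 2–3 h to A600 0.6. They were then diluted 1:400 in fresh TSB. Compounds in DMSO were two-fold serially diluted to a final 0.39–50 and mixed with an equal volume of bacteria. A600 was read after 18 h. MIC is the lowest concentration inhibiting growth. Triplicate; vancomycin and tetracycline were positive controls.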

[2] = test system: Escherichia coli; assay: Antibacterial activity against Escherichia coli AB1157 at 50 ug/ml after 18 hrs by two fold serial dilution method; assay type: functional; method in brief: as §1

SMILES | MIC [1] [µM] | Activity [2]
CC(=O)NCCO/N=C1\C[C@H]2[C@](C)(C(=O)O)CCC[C@]2(C)c2cc(Br)c(C(C)C)cc21 | > 101 | inactive
CC(C)c1cc2c(cc1Br)[C@@]1(C)CCC[C@@](C)(C(=O)O)[C@@H]1C/C2=N\OCCNC(=O)Cc1cccc(C(F)(F)F)c1 | 5.88 to 7.84 (≈ 3.75 to 5 µg/mL) | inactive
CC(C)c1cc2c(cc1Br)[C@@]1(C)CCC[C@@](C)(C(=O)O)[C@@H]1C/C2=N\OCCNC(=O)c1c(F)c(F)c(F)c(F)c1F | 5.81 to 7.75 (≈ 3.75 to 5 µg/mL) | inactive
COc1ccc(C(=O)NCCO/N=C2\C[C@H]3[C@](C)(C(=O)O)CCC[C@]3(C)c3cc(Br)c(C(C)C)cc32)cc1 | 25.6 to 34.2 (≈ 15 to 20 µg/mL) | inactive
CC(C)c1cc2c(cc1Br)[C@@]1(C)CCC[C@@](C)(C(=O)O)[C@@H]1C/C2=N\OCCNC(=O)C1CC1 | 57.8 to 77 (≈ 30 to 40 µg/mL) | inactive
CC(C)c1cc2c(cc1Br)[C@@]1(C)CCC[C@@](C)(C(=O)O)[C@@H]1C/C2=N\OCCNC(=O)c1ccccc1C(F)(F)F | 10 to 20.1 (≈ 6.25 to 12.5 µg/mL) | inactive
CC(C)c1cc2c(cc1Br)[C@@]1(C)CCC[C@@](C)(C(=O)O)[C@@H]1C/C2=N\OCCCNC(=O)c1ccccc1C(F)(F)F | 7.84 to 9.8 (≈ 5 to 6.25 µg/mL) | inactive
CC(C)c1cc2c(cc1Br)[C@@]1(C)CCC[C@@](C)(C(=O)O)[C@@H]1C/C2=N\OCCCN | > 107 | inactive

The next lines start with results.

MIC [1] [µM] | SMILES | Activity [2]
26.9 to 35.9 (≈ 15 to 20 µg/mL) | CC(C)c1cc2c(cc1Br)[C@@]1(C)CCC[C@@](C)(C(=O)O)[C@@H]1C/C2=N\OCCNC(=O)c1ccccn1 | inactive
17.4 (≈ 10 µg/mL) | CC(C)c1cc2c(cc1Br)[C@@]1(C)CCC[C@@](C)(C(=O)O)[C@@H]1C/C2=N\OCCCNC(=O)c1ccsc1 | inactive
21.9 (≈ 12.5 µg/mL) | CC(C)c1cc2c(cc1Br)[C@@]1(C)CCC[C@@](C)(C(=O)O)[C@@H]1C/C2=N\OCCCNC(=O)c1ccccn1 | inactive
56.2 to 75 (≈ 30 to 40 µg/mL) | CC(C)c1cc2c(cc1Br)[C@@]1(C)CCC[C@@](C)(C(=O)O)[C@@H]1C/C2=N\OCCCNC(=O)C1CC1 | inactive
5.86 to 7.81 (≈ 3.75 to 5 µg/mL) | CC(C)c1cc2c(cc1Br)[C@@]1(C)CCC[C@@](C)(C(=O)O)[C@@H]1C/C2=N\OCCNC(=O)c1cc(Br)cs1 | inactive
18 to 22.5 (≈ 10 to 12.5 µg/mL) | CC(C)c1cc2c(cc1Br)[C@@]1(C)CCC[C@@](C)(C(=O)O)[C@@H]1C/C2=N\OCCNC(=O)c1ccccc1 | inactive
72.8 to 91 (≈ 40 to 50 µg/mL) | CC(C)c1cc2c(cc1Br)[C@@]1(C)CCC[C@@](C)(C(=O)O)[C@@H]1C/C2=N\OCCCNC(=O)C(C)(C)C | inactive
> 89 | CC(C)c1cc2c(cc1Br)[C@@]1(C)CCC[C@@](C)(C(=O)O)[C@@H]1C/C2=N\OCCNC(=O)c1cccs1 | inactive
5.75 to 9.18 (≈ 3.13 to 5 µg/mL) | CC(C)c1cc2c(cc1Br)[C@@]1(C)CCC[C@@](C)(C(=O)O)[C@@H]1C/C2=N\OCCNC(=O)c1ccc[nH]1 | inactive
8.78 (≈ 5 µg/mL) | CC(C)c1cc2c(cc1Br)[C@@]1(C)CCC[C@@](C)(C(=O)O)[C@@H]1C/C2=N\OCCCNC(=O)c1ccccc1 | inactive
